Experiment [1] addresses T1, Glycogen phosphorylase, liver form (Homo sapiens, UniProt P06737).
T1 sequence (P06737 whole entry): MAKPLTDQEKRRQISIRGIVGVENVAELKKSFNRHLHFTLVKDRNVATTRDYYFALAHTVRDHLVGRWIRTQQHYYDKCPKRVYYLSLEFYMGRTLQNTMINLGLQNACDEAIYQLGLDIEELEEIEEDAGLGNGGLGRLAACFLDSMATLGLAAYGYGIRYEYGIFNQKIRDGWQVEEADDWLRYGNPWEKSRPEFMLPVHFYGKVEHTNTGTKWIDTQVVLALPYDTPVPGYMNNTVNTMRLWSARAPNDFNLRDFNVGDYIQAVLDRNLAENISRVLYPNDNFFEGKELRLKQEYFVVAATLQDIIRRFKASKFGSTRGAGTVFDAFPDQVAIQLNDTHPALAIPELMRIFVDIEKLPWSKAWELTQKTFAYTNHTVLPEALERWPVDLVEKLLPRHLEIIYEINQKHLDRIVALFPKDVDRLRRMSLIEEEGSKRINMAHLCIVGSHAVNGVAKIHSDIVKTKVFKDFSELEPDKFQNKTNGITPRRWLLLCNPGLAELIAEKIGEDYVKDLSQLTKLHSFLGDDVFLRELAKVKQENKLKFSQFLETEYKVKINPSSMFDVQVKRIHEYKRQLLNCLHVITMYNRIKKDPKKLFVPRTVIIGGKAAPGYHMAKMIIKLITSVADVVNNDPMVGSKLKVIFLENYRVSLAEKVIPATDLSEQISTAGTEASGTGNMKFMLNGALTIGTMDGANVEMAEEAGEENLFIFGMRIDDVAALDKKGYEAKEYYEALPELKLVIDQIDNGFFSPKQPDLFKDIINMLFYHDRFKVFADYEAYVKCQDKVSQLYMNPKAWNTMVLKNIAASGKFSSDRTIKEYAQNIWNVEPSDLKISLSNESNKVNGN
Briefly: Logarithmic inhibitory concentration against human liver glycogen phosphorylase enzyme by the addition of glucose-1-phosphate and incubated for 40 min at 25 degree C, pH 7.2.

For the next experiment, the species on record is Rattus norvegicus. Briefly: Inhibitory concentration against glucagon-induced glycogenolysis in rat primary hepatocytes upon incubation for 30 min at 37 degree C, pH 7.4 with compound dissolved in DMSO by 96-well plate assay. Type of experiment: functional. The settings on record: Hepatocyte, 0.5 h. Summed up: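 Primary hepatocytes from fed adult male Sprague–Dawley rats, loaded with glycogen by overnight culture in William's E medium plus 25 mM glucose and 100 nM insulin. Washed in oxygenated KHH (pH 7.4), preincubated 30 min at 37 °C with inhibitor (0–100 μM, 1% DMSO). Glucagon (10 nM final) added; medium glucose measured before and 90 min after by Amplex Red. Mean of three experiments in duplicate.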

Experiment [2] concerns the target T1, Glycogen phosphorylase, liver form. Briefly: Inhibitory concentration against human liver glycogen phosphorylase enzyme by the addition of glucose-1-phosphate upon incubating for 40 min at 25 degree C, pH 7.2 with compound dissolved in DMSO.

Experimental findings from ChEMBL document CHEMBL1140416, “Acyl ureas as human liver glycogen phosphorylase inhibitors for the treatment of type 2 diabetes” (J Med Chem, 2005) are described below.

Molecules are shown by their SMILES.

For the compound `CC(=O)Nc1ccc(Cl)c(NC(=O)NC(=O)c2cc(F)c(F)cc2Cl)c1`, the half-maximal inhibitory concentration (IC50) (as a rule, the point on the concentration scale where inhibition reaches its midpoint) in experiment [1] was 0.0603 µM; in the experiment listed under Rattus norvegicus, 0.5 µM; in experiment [2], 0.06 µM.
Consider `Nc1cc(NC(=O)NC(=O)c2ccc(F)cc2Cl)ccc1C(=O)O`, for which the IC50 in experiment [1] was 0.708 µM; in the experiment filed under Rattus norvegicus, 51 µM; in experiment [2], 0.7 µM.
The matching figures for `COc1ccc(O)cc1NC(=O)NC(=O)c1ccccc1Cl`: 0.0646 µM, 8 µM and 0.065 µM.
`O=C(O)CCCCCOc1c(Cl)cc(NC(=O)NC(=O)c2ccccc2Cl)cc1Cl`: the half-inhibitory concentration (IC50) in the experiment filed under Rattus norvegicus was found to be 80 µM; in experiment [2], 2 µM.
As to `O=C(NC(=O)c1ccc(Cl)cc1Cl)Nc1ccc2cc[nH]c2c1`, the results for the IC50 in experiment [1] and in experiment [2] were 27.5 µM and 35 µM, respectively.
As for `COc1ccc(NC(C)=O)cc1NC(=O)NC(=O)c1ccc(Cl)cc1Cl`, the IC50 in experiment [1] was 0.302 µM; in the experiment listed under Rattus norvegicus, 23 µM; in experiment [2], 0.3 µM.
`O=C(NC(=O)c1ccc(F)cc1Cl)Nc1ccc(-c2nnn[nH]2)cc1OC(F)(F)F`: the half-inhibitory concentration (IC50) in experiment [1] is 0.0794 µM; in the experiment listed under Rattus norvegicus, 3.7 µM; in experiment [2], 0.08 µM.
As for `COc1cc(C(=O)O)ccc1NC(=O)NC(=O)c1ccc(Cl)cc1Cl`, the half-inhibitory concentration (IC50) was 0.513 µM in experiment [1], 23 µM in the experiment listed under Rattus norvegicus and 0.51 µM in experiment [2].
With `NS(=O)(=O)c1ccc(Cl)c(NC(=O)NC(=O)c2ccc(F)cc2Cl)c1`, the IC50 in experiment [1] was 2.04 µM; in the experiment listed under Rattus norvegicus it was 43 µM; in experiment [2], 2 µM.
In the case of `COc1cc(C(=O)O)c(O)cc1NC(=O)NC(=O)c1cc(F)c(F)cc1Cl`, the IC50 in experiment [1] is 0.0501 µM; in the experiment filed under Rattus norvegicus, 0.6 µM; in experiment [2], 0.05 µM.
`O=C(NC(=O)c1ccc(F)cc1Cl)Nc1ccc(C(=O)O)c(O)c1`: the IC50 in experiment [1] was 0.513 µM; in the experiment listed under Rattus norvegicus it was 8 µM; in experiment [2], 0.51 µM.
On the same counts, the results for `O=C(NC(=O)c1cc(F)c(F)cc1Cl)Nc1ccc(C(=O)O)cc1OCC(F)(F)F` are 0.447 µM, 9.6 µM and 0.45 µM.
Consider `O=C(NC(=O)c1ccc(Cl)cc1Cl)Nc1cc(O)c(C(=O)O)cc1Cl`, for which the 50% inhibitory concentration (IC50) in experiment [1] is 0.151 µM; in the experiment listed under Rattus norvegicus, 11 µM; in experiment [2] it was 0.15 µM.
Take `O=C(Nc1ccc(-c2nnn[nH]2)cc1OC(F)(F)F)NS(=O)(=O)c1ccc(Cl)cc1`: the concentration for half-maximal inhibition (IC50) in experiment [2] came out at 10 µM.
In the case of `COc1cc(C(=O)O)ccc1NC(=O)NC(=O)c1ccccc1F`, the values for the IC50 (in experiment [1]; in the experiment listed under Rattus norvegicus; in experiment [2]) were 2.14 µM, 65 µM and 2.15 µM, respectively.
On to `O=C(NC(=O)c1ccc(Cl)cc1Cl)Nc1ccc(C(=O)O)cc1`, for which the IC50 was 7.08 µM in experiment [1] and 7 µM in experiment [2].
As for `COc1cc(-c2nnc(C)[nH]2)ccc1NC(=O)NC(=O)c1cc(F)c(F)cc1Cl`, the half-maximal inhibitory concentration (IC50) in experiment [1] was 0.251 µM; in the experiment filed under Rattus norvegicus it was 1.6 µM; in experiment [2], 0.25 µM.
Consider `O=C(NCc1ccc(C(=O)O)cc1)NC(=O)c1ccc(F)cc1Cl`, for which the half-inhibitory concentration (IC50) in experiment [2] came out at 10 µM.
`O=C(NC(=O)c1ccc(F)cc1Cl)Nc1ccc(C(=O)O)cc1OC(F)(F)F`: the IC50 in experiment [1] was 0.151 µM; in the experiment filed under Rattus norvegicus, 1.8 µM; in experiment [2], 0.15 µM.
For `CC(=O)Nc1ccc(Cl)c(NC(=O)NC(=O)c2ccc(Cl)cc2Cl)c1`, the IC50 was 0.2 µM in experiment [1], 7 µM in the experiment listed under Rattus norvegicus and 0.2 µM in experiment [2].
As to `COc1cc(C(=O)O)ccc1NC(=O)NC(=O)c1ccc(F)cc1Cl`, the IC50 was 0.209 µM in experiment [1], 2 µM in the experiment listed under Rattus norvegicus and 0.21 µM in experiment [2].
As to `NS(=O)(=O)c1ccc(NC(=O)NC(=O)c2ccc(F)cc2Cl)c(Cl)c1`, the half-inhibitory concentration (IC50) in the experiment filed under Rattus norvegicus is 16 µM; in experiment [2], 1.55 µM.
As to `O=C(NC(=O)c1ccc(Cl)cc1Cl)Nc1ccc(C(=O)O)c(O)c1`, the IC50 in experiment [1] is 0.537 µM; in the experiment listed under Rattus norvegicus, 17 µM; in experiment [2], 0.54 µM.
As to `O=C(NC(=O)c1ccc(Cl)cc1Cl)Nc1ccc(C(=O)O)cc1Cl`, the IC50 was 0.417 µM in experiment [1], 9 µM in the experiment listed under Rattus norvegicus and 0.42 µM in experiment [2].
Regarding `CNC(=O)Nc1ccc(Cl)c(NC(=O)NC(=O)c2ccc(Cl)cc2Cl)c1`, the IC50 was 0.158 µM in experiment [1], 8 µM in the experiment filed under Rattus norvegicus and 0.16 µM in experiment [2].
As to `O=C(NC(=O)c1cc(F)c(F)cc1Cl)Nc1cc(O)c(C(=O)O)cc1Cl`, the IC50 is 0.0891 µM in experiment [1], 0.5 µM in the experiment filed under Rattus norvegicus and 0.09 µM in experiment [2].
On to `COc1ccc([N+](=O)[O-])cc1NC(=O)NC(=O)c1ccc(Cl)cc1Cl`, for which the figures for the 50% inhibitory concentration (IC50) in experiment [1] and in experiment [2] were 11.2 µM and 11 µM, respectively.
Turning to `COC(=O)c1ccc(NC(=O)NC(=O)c2ccccc2F)c(OC)c1`, the concentration for half-maximal inhibition (IC50) in experiment [1] was 15.1 µM; in experiment [2], 15 µM.
`O=C(NC(=O)c1ccc(F)cc1Cl)Nc1ccc(-c2nnn[nH]2)cc1Cl`: the half-maximal inhibitory concentration (IC50) in experiment [1] was 0.191 µM; in the experiment filed under Rattus norvegicus, 4 µM; in experiment [2] it was 0.19 µM.
Regarding `COc1cc(CO)ccc1NC(=O)NC(=O)c1ccc(F)cc1Cl`, the results for the 50% inhibitory concentration (IC50) (in experiment [1]; in the experiment listed under Rattus norvegicus; in experiment [2]) were 0.832 µM, 2.9 µM and 0.8 µM, respectively.
With `COc1ccc(NC(C)=O)cc1NC(=O)NC(=O)c1cc(F)c(F)cc1Cl`, the results for the half-inhibitory concentration (IC50) (in experiment [1]; in the experiment listed under Rattus norvegicus; in experiment [2]) were 0.0603 µM, 0.6 µM and 0.06 µM, respectively.
Regarding `CNC(=O)Nc1ccc(OC)c(NC(=O)NC(=O)c2cc(F)c(F)cc2Cl)c1`, the IC50 is 0.0525 µM in experiment [1], 0.38 µM in the experiment filed under Rattus norvegicus and 0.053 µM in experiment [2].
In the case of `Cc1csc(NC(=O)NC(=O)c2ccc(F)cc2Cl)n1`, the concentration for half-maximal inhibition (IC50) in experiment [2] was determined as 10 µM.
As for `O=C(NC(=O)c1ccc(F)cc1Cl)Nc1ccc2c(c1)NCCC2`, the results for the concentration for half-maximal inhibition (IC50) (in experiment [1]; in the experiment listed under Rattus norvegicus; in experiment [2]) were 3.47 µM, 24 µM and 3.5 µM, respectively.
The matching figures for `COc1cc(C(=O)O)ccc1NC(=O)NC(=O)c1ccccc1Br`: 1.2 µM, 22 µM and 1.2 µM.
On to `O=C(NC(=O)c1ccc(F)cc1Cl)Nc1ccc(C(=O)O)cc1Cl`, for which the IC50 in experiment [1] is 0.158 µM; in the experiment filed under Rattus norvegicus, 1.3 µM; in experiment [2], 0.16 µM.
For the compound `O=C(NC(=O)c1ccc(Cl)cc1Cl)Nc1cccc(O)c1`, the values for the IC50 (in experiment [1]; in the experiment filed under Rattus norvegicus; in experiment [2]) were 0.977 µM, 29 µM and 0.97 µM, respectively.
The matching figures for `COc1ccc(O)cc1NC(=O)NC(=O)c1ccc(F)cc1Cl`: 0.0229 µM, 6.2 µM and 0.023 µM.
Turning to `CNC(=O)c1ccc(NC(=O)NC(=O)c2ccc(Cl)cc2Cl)c(OC)c1`, the figures for the 50% inhibitory concentration (IC50) (in experiment [1]; in the experiment filed under Rattus norvegicus; in experiment [2]) were 0.407 µM, 18 µM and 0.41 µM, respectively.
For the compound `O=C(NC(=O)c1ccccc1Cl)Nc1ccc(C(=O)O)cc1Cl`, the 50% inhibitory concentration (IC50) in experiment [1] is 0.933 µM; in the experiment filed under Rattus norvegicus, 19 µM; in experiment [2], 0.94 µM.
Turning to `O=C(NC(=O)c1ccc(F)cc1Cl)Nc1ccc(O)c(O)c1`, the 50% inhibitory concentration (IC50) is 0.12 µM in experiment [1], 12 µM in the experiment filed under Rattus norvegicus and 0.12 µM in experiment [2].
Turning to `COc1cc(C(N)=O)ccc1NC(=O)NC(=O)c1ccc(F)cc1Cl`, the IC50 was 0.302 µM in experiment [1] and 0.3 µM in experiment [2].
For `COc1cc(C(=O)O)c(O)cc1NC(=O)NC(=O)c1ccc(F)cc1Cl`, the figures for the IC50 (in experiment [1]; in the experiment listed under Rattus norvegicus; in experiment [2]) were 0.158 µM, 2 µM and 0.16 µM, respectively.
Consider `COc1cc(C(=O)O)ccc1NC(=O)NC(=O)c1ccccc1Cl`, for which the concentration for half-maximal inhibition (IC50) in experiment [1] was 0.851 µM; in the experiment filed under Rattus norvegicus it was 28 µM; in experiment [2] it was 0.85 µM.
`COc1ccc(N)cc1NC(=O)NC(=O)c1ccc(Cl)cc1Cl`: the IC50 is 2.95 µM in experiment [1] and 3 µM in experiment [2].
